Assay results of several laboratories.
Compare with care: the assays were run in different laboratories.
Cell line: PC-3
Effect on: cell growth or viability

Cc1cc(C)cc(COc2cc3c(cc2OCc2cc(C)cc(C)c2)[C@H]2C[C@](O)(Cc4cn(-c5ccccc5)nn4)C[C@H](C)N2CC3)c1  IC50 (MTT): 264 nM
CC(C)c1ccc(/C=C2\SC(=S)N(CC(=O)Nc3ccccc3)C2=O)cc1  inhibition (MTT; 10 µM): 29%
COc1cc2ncnc(Nc3ccc(F)c(Cl)c3)c2cc1NC(=O)N/N=C/c1cccn1CCCN1CCCCC1  IC50 (MTT; 72 h): 1060 nM
O=C(CN1C(=O)/C(=C/c2ccccn2)SC1=S)Nc1ccccc1  inhibition (MTT; 10 µM): 30.5%
C=CS(=O)(=O)Nc1ccc(Cn2cc(C[C@@]3(O)C[C@@H]4c5cc(OCc6cc(C)cc(C)c6)c(OCc6cc(C)cc(C)c6)cc5CCN4[C@@H](C)C3)nn2)cc1  IC50 (MTT): 576 nM
CN(C)C/C=N/NC(=O)Nc1cc2c(Nc3ccc(F)c(Cl)c3)ncnc2cc1O[C@H]1CCOC1  IC50 (MTT; 72 h): 6510 nM
COc1cccc(NC(=O)CN2C(=O)/C(=C/C3CC3)SC2=S)c1  inhibition (MTT; 10 µM): 18.6%
COc1cc2ncnc(Nc3ccc(F)c(Cl)c3)c2cc1NC(=O)N/N=C/c1cccn1CCCN1CCCC1  IC50 (MTT; 72 h): 1560 nM
Cc1cc(C)cc(COc2cc3c(cc2OCc2cc(C)cc(C)c2)[C@H]2C[C@](O)(Cc4cn(CC5CC5)nn4)C[C@H](C)N2CC3)c1  IC50 (MTT): 302 nM
O=C(CN1C(=O)/C(=C/c2cccs2)SC1=S)Nc1ccccc1  inhibition (MTT; 10 µM): 5.3%
COc1cccc(NC(=O)C2CCCN(C(=O)c3cc(C(F)(F)F)cc(C(F)(F)F)c3)C2)c1 (stereo not drawn)  inhibition (WST-1; 100 µM): 0%
COc1cc2ncnc(Nc3ccc(F)c(Cl)c3)c2cc1NC(=O)N/N=C/c1cccn1CCN1CCCCC1  IC50 (MTT; 72 h): 2240 nM
COc1ccnc(COc2ccc(NC(=O)Nc3ccc(Cl)cc3)cc2)c1OC  IC50 (MTT; 72 h): > 100000 nM
COc1ccc(C(=O)/C=C/c2ccc3ccccc3c2)cc1S(N)(=O)=O  inhibition (SRB; 10 µM): 112%
Cc1c(OCC(F)(F)F)ccnc1COc1ccc(NC(=O)Nc2cccc(C(F)(F)F)c2)cc1  IC50 (MTT; 72 h): > 100000 nM
COc1ccc(C(=O)/C=C/c2cccc3ccccc23)cc1S(N)(=O)=O  GI50 (SRB; 48 h): 2300 nM
O=C(Nc1cccc(CN2CCOCC2)c1)C1CCCN(C(=O)c2cc(C(F)(F)F)cc(C(F)(F)F)c2)C1 (stereo not drawn)  inhibition (WST-1; 100 µM): 0%
Cc1ncsc1-c1ccc(CNC(=O)[C@@H]2C[C@@H](O)CN2C(=O)[C@@H](NC(=O)CCCCCCCCCC(=O)N2CCN(CC[C@H](NC(=O)C3(N)CCN(c4ncnc5[nH]ccc45)CC3)c3ccc(Cl)cc3)CC2)C(C)(C)C)cc1  GI50 (72 h): 180 nM
COc1ccnc(COc2ccc(NC(=O)Nc3ccc(Cl)c(C(F)(F)F)c3)cc2)c1OC  IC50 (MTT; 72 h): > 100000 nM
O=C(N/N=C/CN1CCCC1)Nc1cc2c(Nc3ccc(F)c(Cl)c3)ncnc2cc1O[C@H]1CCOC1  IC50 (MTT; 72 h): 3890 nM
CSc1cccc(NC(=O)C2CCCN(C(=O)c3cc(C(F)(F)F)cc(C(F)(F)F)c3)C2)c1 (stereo not drawn)  inhibition (WST-1; 100 µM): 0%
CN1CCN(CCCn2cccc2/C=N/NC(=O)Nc2cc3c(Nc4ccc(F)c(Cl)c4)ncnc3cc2O[C@H]2CCOC2)CC1  IC50 (MTT; 72 h): 2060 nM
O=C(CN1C(=O)/C(=C/c2ccc[nH]2)SC1=S)Nc1ccccc1  inhibition (MTT; 10 µM): 22.7%
N#Cc1cccc(NC(=O)C2CCCN(C(=O)c3cc(C(F)(F)F)cc(C(F)(F)F)c3)C2)c1 (stereo not drawn)  inhibition (WST-1; 100 µM): 0%
COCCCOc1ccnc(COc2ccc(NC(=O)Nc3ccc(Cl)cc3)cc2)c1C  IC50 (MTT; 72 h): > 100000 nM
O=C(Nc1cccc(Oc2ccccc2)c1)C1CCCN(C(=O)c2cccc(-c3ccco3)c2)C1 (stereo not drawn)  inhibition (WST-1; 100 µM): 0%
O=C(N/N=C/CN1CCOCC1)Nc1cc2c(Nc3ccc(F)c(Cl)c3)ncnc2cc1O[C@H]1CCOC1  IC50 (MTT; 72 h): 3390 nM
COc1ccc(C(=O)/C=C/c2ccc(Cl)c(Cl)c2)cc1S(N)(=O)=O  GI50 (SRB; 48 h): 1900 nM
C#CC[C@]1(O)C[C@@H]2c3cc(OCc4cc(C)cc(C)c4)c(OCc4cc(C)cc(C)c4)cc3CCN2[C@@H](C)C1  IC50 (MTT): 523 nM
COc1ccc(C(=O)/C=C/c2cccc(Br)c2)cc1S(N)(=O)=O  GI50 (SRB; 48 h): 2000 nM
O=C(CN1C(=O)/C(=C/c2ccco2)SC1=S)Nc1ccccc1  inhibition (MTT; 10 µM): 23.1%
O=C(c1ccccc1)c1cccc(NC(=O)C2CCCN(C(=O)c3cc(C(F)(F)F)cc(C(F)(F)F)c3)C2)c1 (stereo not drawn)  inhibition (WST-1; 100 µM): 0%
COc1ccccc1/C=C/C(=O)c1ccc(OC)c(S(N)(=O)=O)c1  GI50 (SRB; 48 h): 4800 nM
O=C(N/N=C/c1cccn1CCN1CCCC1)Nc1cc2c(Nc3ccc(F)c(Cl)c3)ncnc2cc1O[C@H]1CCOC1  IC50 (MTT; 72 h): 1900 nM
COc1cccc(NC(=O)CN2C(=O)/C(=C/c3ccccc3)SC2=S)c1  inhibition (MTT; 10 µM): 17.8%
COc1ccc(-c2ccc(-c3ccc(C(=N)N)nc3)s2)cc1Cl  GI50: 1780 nM
Cc1cc(C)cc(COc2cc3c(cc2OCc2cc(C)cc(C)c2)[C@H]2C[C@](O)(Cc4cn(Cc5ccc(-c6ccccc6)cc5)nn4)C[C@H](C)N2CC3)c1  IC50 (MTT): 206 nM
COc1ccc(C(=O)/C=C/c2ccccc2Br)cc1S(N)(=O)=O  GI50 (SRB; 48 h): 4300 nM
CC/C(=C(\c1ccccc1)c1ccc(OCCN(C)C)cc1)c1ccccc1  EC90 (ATP luminescence; 72 h): 31000 nM
O=C(CN1C(=O)/C(=C/c2cccc(Br)c2)SC1=S)Nc1ccccc1  inhibition (MTT; 10 µM): 27.3%
COc1ccc(C(=O)/C=C/c2cccc(Cl)c2Cl)cc1S(N)(=O)=O  GI50 (SRB; 48 h): 4500 nM
C=CS(=O)(=O)Nc1ccc(CCn2cc(C[C@@]3(O)C[C@@H]4c5cc(OCc6cc(C)cc(C)c6)c(OCc6cc(C)cc(C)c6)cc5CCN4[C@@H](C)C3)nn2)cc1  IC50 (MTT): 1730 nM
